Test results taken from ChEMBL document CHEMBL3108674, “6-Alkoxy-5-aryl-3-pyridinecarboxamides, a new series of bioavailable cannabinoid receptor type 1 (CB1) antagonists including peripherally selective compounds” (J Med Chem, 2013).
One block for each compound: values may come before it. Active and inactive are the calls of the source. The rule behind the calls is not given here.

How the values were obtained:
[1] = molecular target: T1, Cannabinoid receptor 1 (Homo sapiens, UniProt P21554); assay: Displacement of [3H]CP55940 from human CB1 receptor expressed in CHOK1 cells after 1 hr by liquid scintillation counting analysis; format: cell-based, CHO-K1
[2] = molecular target: Cannabinoid receptor 2 (Homo sapiens, UniProt P34972); assay: Displacement of [3H]CP55940 from human CB2 receptor expressed in CHOK1 cells after 1 hr by liquid scintillation counting analysis; format: cell-based, CHO-K1
Outline: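 Membranes from butyrate-treated (5 mM, 24 h) CHO-K1 cells stably expressing human CB2, incubated with 0.3 nM [3H]CP55940 and increasing ligand concentrations, 60 min, 30 °C, pH 7.4 Tris buffer with 0.1% fatty acid-free BSA and 1% DMSO; nonspecific binding with 10 μM CP55940; filtration, scintillation counting; tested in triplicate.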

[3] = tested on: Liver microsome; assay: Clearance in rat liver microsomes at 2 uM by LC-MS/MS analysis; format: ADME
Outline: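 Rat liver microsomes at 0.5 mg/mL were incubated with 2 μM compound (final) and an NADPH-regenerating system. Aliquots were taken at 1, 3, 6, 9, 15, 25, 35 and 45 min and quenched in acetonitrile containing internal standard. Depletion was measured by LC-MS/MS. Clmic = −slope × 1000 / protein concentration (mg/mL), not corrected for microsomal protein binding.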

[4] = tested on: Rattus norvegicus; assay: Maximum unbound fraction in rat at 9 mg/kg, po; format: ADME, organism-based; design: dose 9 mg/kg, route oral; settings: in vivo
[5] = tested on: Plasma; assay: Maximum unbound fraction in rat plasma at 9 mg/kg, po; format: ADME, organism-based; design: dose 9 mg/kg, route oral; settings: in vivo
[6] = molecular target: T2, Substance-K receptor (Homo sapiens, UniProt P21452); assay: Antagonist activity at human NK2 receptor
T2 sequence (P21452 whole entry): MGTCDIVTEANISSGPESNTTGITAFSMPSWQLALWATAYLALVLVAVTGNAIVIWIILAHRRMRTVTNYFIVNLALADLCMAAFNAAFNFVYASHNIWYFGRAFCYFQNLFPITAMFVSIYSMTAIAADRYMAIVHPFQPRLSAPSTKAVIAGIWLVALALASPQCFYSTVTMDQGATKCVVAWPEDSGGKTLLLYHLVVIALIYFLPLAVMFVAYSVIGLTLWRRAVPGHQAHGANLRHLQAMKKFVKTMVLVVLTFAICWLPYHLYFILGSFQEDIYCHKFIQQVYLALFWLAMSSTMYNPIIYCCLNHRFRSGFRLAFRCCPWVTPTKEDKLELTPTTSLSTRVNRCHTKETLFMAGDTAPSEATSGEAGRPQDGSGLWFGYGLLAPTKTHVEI

[7] = tested on: Rattus norvegicus; assay: Reduction of leptin level in high fat diet-fed Sprague-Dawley rat plasma at 30 mg/kg, po qd after 24 days by ELISA; format: functional, organism-based; design: dose 30 mg/kg
Outline: (§1)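 Diet-induced obese Sprague-Dawley rats (high responders), single-housed, groups of n = 9 matched for body weight and MRS body fat; drug given as food admix for 24 days alongside pair-fed groups; body weight and food intake measured daily; body fat by MRS; plasma leptin by ELISA; mean ± SEM, ANOVA with Dunnett's test versus vehicle.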

[8] = Drug uptake in Sprague-Dawley rat brain at 30 mg/kg, po qd after 10 days by LC-MS/MS analysis; format: ADME, organism-based; design: dose 30 mg/kg, route oral; settings: read-out: Drug uptake
[9] = Clearance in rat at 3.3 mg/kg, iv; format: ADME, organism-based; design: dose 3.3 mg/kg, route intravenous; settings: in vivo
[10] = Cmax in rat plasma at 9 mg/kg, po; format: ADME, organism-based; design: dose 9 mg/kg, route oral
[11] = Cmax in Sprague-Dawley rat plasma at 30 mg/kg, po qd after 10 days by LC-MS/MS analysis; format: ADME, organism-based; design: dose 30 mg/kg, route oral
Outline: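 Male Sprague-Dawley rats (n = 3 per compound) given 30 mg/kg/day as feed admix for 10 days; jugular vein catheter implanted 4 days before sampling; on day 10 switched to drug-free high fat chow, then serial K3EDTA blood samples over 24 h; plasma drug levels by LC-MS.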

[12] = molecular target: T1, Cannabinoid receptor 1; assay: Antagonist activity at human CB1 receptor overexpressed in HEK cells assessed as [35S]GTPgamma binding after 1 hr by liquid scintillation counting analysis; format: functional, cell-based, HEK293
[13] = Ratio of drug level in brain to plasma in rat; format: ADME; settings: brain and plasma, read-out: BPR
[14] = Plasma protein binding in rat; format: ADME, cell-free; settings: read-out: PPB (converted)
[15] = Volume of distribution at steady state in rat at 3.3 mg/kg, iv; format: ADME, organism-based; design: dose 3.3 mg/kg, route intravenous; settings: in vivo, read-out: Vdss
[16] = tested on: Rattus norvegicus; assay: Reduction in body fat content in high fat diet-fed Sprague-Dawley rat at 30 mg/kg, po qd after 24 days; format: functional, organism-based; design: dose 30 mg/kg; outline: as §1
[17] = Oral bioavailability in rat at 9 mg/kg; format: ADME, organism-based; settings: in vivo
[18] = Ratio of drug level in Sprague-Dawley rat brain to plasma at 30 mg/kg, po qd after 10 days by LC-MS/MS analysis; format: ADME, organism-based; design: dose 30 mg/kg, route oral; settings: brain and plasma, read-out: BPR
[19] = organism: Rattus norvegicus; assay: Reduction in body weight gain in high fat diet-fed Sprague-Dawley rat at […]; format: functional, organism-based
[20] = Tmax in rat plasma at 9 mg/kg, po; format: ADME, organism-based; design: dose 9 mg/kg, route oral
[21] = Tmax in rat plasma at 10 mg/kg, po; format: ADME, organism-based; design: dose 10 mg/kg, route oral
Outline: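 Single oral dose of 10 mg/kg in rats. Plasma concentrations followed over time, and time to peak plasma level (h) read from the profile.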

[22] = Cmax in rat plasma at 10 mg/kg, po; format: ADME, organism-based; design: dose 10 mg/kg, route oral
Outline: (§2)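 Single-dose oral PK in rats at 10 mg/kg, measuring peak plasma concentration. The maximum unbound level was given alongside rat plasma protein binding (%).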

[23] = tested on: Rattus norvegicus; assay: Increase of insulin sensitivity in high fat diet-fed Sprague-Dawley rat assessed as decrease in insulin AUC at 10 mg/kg, po qd administered for 24 days followed by glucose challenge by oral glucose tolerance test; format: functional, organism-based; design: dose 10 mg/kg
[24] = Tmax in po dosed rat plasma; format: ADME, organism-based
Outline: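 Single-dose rat PK study: compound given orally at 7.9 or 9 mg/kg, depending on compound. Plasma exposure followed over time, and Tmax (h) taken from the plasma concentration–time profile.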

[25] = tested on: Plasma; assay: Maximum unbound fraction in rat plasma at 10 mg/kg, po; format: ADME, organism-based; design: dose 10 mg/kg, route oral; settings: in vivo; outline: as §2
[26] = tested on: Rattus norvegicus; assay: Maximum unbound fraction in rat at 10 mg/kg, po; format: ADME, organism-based; design: dose 10 mg/kg, route oral; settings: in vivo; outline: as §2
[27] = Clearance in iv dosed rat; format: ADME, organism-based; settings: in vivo
[28] = Volume of distribution at steady state in iv dosed rat; format: ADME, organism-based; settings: in vivo, read-out: Vdss
[29] = Oral bioavailability in rat; format: ADME, organism-based; settings: in vivo
Outline: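 Bioavailability from rat single-dose PK, comparing oral dosing (10, 7.9 or 9 mg/kg, depending on compound) with intravenous dosing.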

T1 sequence (P21554 whole entry): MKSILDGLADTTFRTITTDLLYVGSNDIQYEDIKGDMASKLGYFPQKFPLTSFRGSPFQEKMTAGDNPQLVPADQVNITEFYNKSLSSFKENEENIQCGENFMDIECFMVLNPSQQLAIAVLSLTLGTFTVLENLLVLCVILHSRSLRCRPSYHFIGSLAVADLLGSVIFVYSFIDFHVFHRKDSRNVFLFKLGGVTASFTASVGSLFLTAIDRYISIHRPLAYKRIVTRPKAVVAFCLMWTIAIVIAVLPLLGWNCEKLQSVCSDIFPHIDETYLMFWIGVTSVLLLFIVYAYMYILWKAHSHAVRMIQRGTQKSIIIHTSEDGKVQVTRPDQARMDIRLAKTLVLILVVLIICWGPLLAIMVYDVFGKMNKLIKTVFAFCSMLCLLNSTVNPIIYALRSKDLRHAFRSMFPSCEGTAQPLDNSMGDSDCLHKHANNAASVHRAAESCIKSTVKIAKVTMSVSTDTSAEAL
Cannabinoid receptor 2, sequence (P34972 whole entry): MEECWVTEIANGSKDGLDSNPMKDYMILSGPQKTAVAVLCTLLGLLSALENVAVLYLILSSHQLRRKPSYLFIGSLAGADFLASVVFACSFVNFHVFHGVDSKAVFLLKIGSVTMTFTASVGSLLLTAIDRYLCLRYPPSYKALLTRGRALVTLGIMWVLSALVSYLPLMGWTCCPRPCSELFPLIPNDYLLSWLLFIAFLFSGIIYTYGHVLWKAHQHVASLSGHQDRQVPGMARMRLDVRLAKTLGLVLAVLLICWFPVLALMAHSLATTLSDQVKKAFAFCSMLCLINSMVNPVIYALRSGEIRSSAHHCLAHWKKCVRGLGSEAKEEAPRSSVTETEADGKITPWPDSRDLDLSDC

Ki [1]: 40.2 nM
Ki [2]: > 10000 nM
CLH [3]: 20 µL/min/mg
Structure (SMILES): O=C(N[C@@H]1CCCC[C@H]1O)c1cnc(OCc2ccccc2)c(-c2ccc(Cl)cc2)c1

Ki [1]: 67.7 nM
Ki [2]: 2080 nM
CLH [3]: 59 µL/min/mg
Structure (SMILES): O=C(N[C@@H]1CCCC[C@H]1O)c1cnc(OCC2CC2)c(-c2cc(C(F)(F)F)ccc2Cl)c1

Ki [1]: 10.6 nM
Ki [2]: > 10000 nM
CLH [3]: 151 µL/min/mg
Structure (SMILES): Cc1cc(COc2ncc(C(=O)N[C@@H]3CCCC[C@H]3O)cc2-c2ccc(Cl)cc2)on1

Structure (SMILES): COCCOc1ncc(C(=O)N[C@@H]2CCCC[C@H]2O)cc1-c1ccc(Cl)cc1
fCmax [4]: 156 nM
Cp(f)max [5]: 63 ng/mL
IC50 [6]: 46000 nM
Activity [7]: inactive
concentration at 240 h [8]: 130 ng/g
clearance [9]: 18.6 mL/min/kg
Cmax [10]: 1620 ng/mL
Ki [1]: 5.1 nM
Cmax [11]: 1000 ng/mL
EC50 [12]: 11.6 nM
Ki [2]: > 10000 nM
Kp [13]: 0.1
fraction unbound [14]: 0.039
Vd [15]: 0.7 L/kg
Activity [16]: inactive
CLH [3]: 98 µL/min/mg
bioavailability [17]: 84%
Kp at 240 h [18]: 0.13
Activity [19]: inactive
Tmax [20]: 0.5 h

Ki [1]: 51.1 nM
Ki [2]: > 10000 nM
CLH [3]: 1730 µL/min/mg
Structure (SMILES): CN(CC1CC1)c1ncc(C(=O)N[C@@H]2CCCC[C@H]2O)cc1-c1ccc(Cl)cc1

Tmax [21]: 1.5 h
Cmax [22]: 244 ng/mL
Kp [13]: 3
fraction unbound [14]: 0.003
Tmax [24]: 1 h
Cp(f)max [25]: 0.83 ng/mL
fCmax [26]: 1.8 nM
clearance [27]: 17 mL/min/kg
Vd [28]: 11.5 L/kg
bioavailability [29]: 12%
Structure (SMILES): Cc1c(C(=O)NN2CCCCC2)nn(-c2ccc(Cl)cc2Cl)c1-c1ccc(Cl)cc1 [RIMONABANT]
Activity [23]: Active

Ki [1]: 1660 nM
Ki [2]: > 10000 nM
CLH [3]: 353 µL/min/mg
Structure (SMILES): O=C(N[C@@H]1CCCC[C@H]1O)c1cnc(Oc2ccccc2)c(-c2ccc(Cl)cc2)c1

Ki [1]: 12.4 nM
Ki [2]: > 7000 nM
CLH [3]: 23 µL/min/mg
Structure (SMILES): O=C(N[C@@H]1CCCC[C@H]1O)c1cnc(OCC(F)(F)F)c(-c2ccc(Cl)cc2)c1
